From ChEMBL document CHEMBL2346582, “Guanidino anthrathiophenediones as G-quadruplex binders: uptake, intracellular localization, and anti-Harvey-Ras gene activity in bladder cancer cells” (J Med Chem, 2013)
Active and inactive are the calls of the source. No cut-off for these calls is given here.

Columns and labels:
[1] = test system: T-24; assay: Binding affinity to wild type HRAS quadruplex DNA in human T24 cells assessed as reduction in gene expression compound treated for 24 hrs prior to transfection measured 72 hrs post transfection by dual-luciferase reporter gene assay relative to control; type: cell-based
[2] = test system: T-24; assay: Cytotoxicity against human T24 cells expressing mutant HRAS at 1 to 30 uM after 72 hrs by resazurin assay; type: functional, cell-based; details: T-24, 72 h
In short: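 Cells seeded at 3000 per well the day before treatment, grown in DMEM with 10% FBS. Ligand added at 1, 2.5, 5, 10, 20, 30 μM for 72 h. Viability measured by resazurin and expressed as % of untreated cells; mean of three independent measurements. IC50 is the concentration reducing proliferation by 50%.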

[3] = test system: NIH3T3; assay: Cellular uptake in mouse NIH/3T3 cells at 0.5 to 10 uM after 8 hrs by flow cytometric analysis; type: ADME, cell-based; details: nih3t3, 8 h
In short: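 Cells plated at 5 × 10^4 per well and treated next day with ligand at […] for 8 h. Then trypsinized, resuspended in PBS and analysed by flow cytometry (488 nm excitation, FL3 680 nm, log scale), at least 10,000 cells per sample. Uptake read from intrinsic ligand red fluorescence.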

[4] = test system: NIH3T3; assay: Cellular uptake in mouse NIH/3T3 cells at 0.5 to 10 uM after 10 mins to 8 hrs by flow cytometric analysis; type: ADME, cell-based; details: nih3t3, 10 µM
In short: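 Flow cytometric uptake of 10 μM ligand over time (15 min, 1, 2, 6, 8 h; T24, and up to 8 h in NIH 3T3 and 293). Cells plated at 5 × 10^4 per well the day before. Ligand fluorescence detected in FL3 (680 nm), at least 10,000 cells acquired.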

[5] = test system: T-24; assay: Binding affinity to HRAS G-quadruplex DNA in human T24 cells assessed as reduction in p21HRAS level at 5 uM after 72 hrs by immunoblotting analysis relative to control; type: cell-based; set-up: scale not given: the % may be the effect or the level left
In short: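 T24 cells treated with 5 μM ligand for 48 or 72 h. Lysates (30 μg) run on 12% SDS-PAGE and immunoblotted with monoclonal anti-HRAS and β-actin antibodies, with HRP detection. HRAS level = (p21HRAS/β-actin treated)/(p21HRAS/β-actin untreated) × 100.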

[6] = Binding affinity to human telomeric G-quadruplex FAM-TTAGGGTTAGGGTTAGGGTTAGGG-TAMRA DNA assessed as quenching of fluorescence emission by FRET titration assay
In short: (§1)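 FRET titration of 200 nM oligonucleotide dual-labelled at its ends with carboxyfluorescein (donor) and tetramethylrhodamine (acceptor), in 50 mM Tris-HCl with KCl (100 mM for htelo and hras-1, 10 mM for KRAS and hras-2). Ligand binding quenches the emission, mainly the acceptor at 580 nm. The fraction of filled sites was fitted to the Hill equation to give apparent KD and the Hill coefficient.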

[7] = test system: T-24; assay: Induction of apoptosis in human T24 cells by caspase 3/7 assay; type: functional, cell-based
[8] = test system: NIH3T3; assay: Cellular uptake in mouse NIH/3T3 cells after 4 hrs by FACS flow cytometric analysis in presence of cytochalasin D; type: ADME, cell-based; details: nih3t3, 4 h
[9] = test system: T-24; assay: Binding affinity to wild type HRAS quadruplex DNA in human T24 cells assessed as reduction in gene expression at 0.5 to 5 uM treated for 24 hrs prior to transfection measured 72 hrs post transfection by dual-luciferase reporter gene assay relative to control; type: cell-based; set-up: scale not given: the % may be the effect or the level left
In short: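 T24 cells pretreated 24 h with ligand (0.5, 2.5, 5 μM). Then co-transfected with jet-PEI: firefly reporter (250 ng/well), either HRAS promoter wild type, HRAS promoter with 4 point mutations in the quadruplex motifs, or IL-8 promoter, plus CMV-Renilla (10 ng/well). Dual-Glo read 72 h post-transfection. Firefly/Renilla expressed as T/C × 100 relative to untreated cells.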

[10] = species: Homo sapiens; assay: Thermal stabilization of human HRAS1 G-quadruplex FAM-TCGGGTTGCGGGCGCAGGGCACGGGCG-TAMRA DNA assessed as change in melting temperature at 1:1 DNA:ligand ratio by FRET assay
In short: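 FRET melting in 50 mM Tris-HCl pH 7.4 with an equimolar ligand:quadruplex ratio (r = 1). Conditions: NRAS RNA and hras-2 in 10 mM KCl; hras-1 in 100 mM KCl, with ΔTM taken from its second transition. Ramp 1 °C/min from 20 to 95 °C after 5 min equilibration. TM and ΔTM (±0.5 K) versus ligand-free quadruplex.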

[11] = test system: T-24; assay: Cell cycle arrest in human T24 cells assessed as accumulation at G0/G1 phase at 10 uM after 48 to 72 hrs by FACS analysis relative to control; type: functional
In short: (§2)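 T24 cells treated with 10 μM ligand for 48 or 72 h. Fixed 1 h at 4 °C in 70% ethanol, then stained with propidium iodide 0.05 mg/mL plus RNase A 0.1 mg/mL for 30 min at room temperature. Analysed by FACS (FL2). Phase percentages compared with control by t-test (p < 0.05).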

[12] = test system: T-24; assay: Cell cycle arrest in human T24 cells assessed as accumulation at G2/M phase at 10 uM after 48 to 72 hrs by FACS analysis relative to control; type: functional; in short: as §2
[13] = test system: T-24 (human); assay: Cell cycle arrest in human T24 cells expressing mutant HRAS assessed as accumulation at G2/M phase at 10 uM after 24 hrs by FACS analysis
[14] = Binding affinity to mouse KRAS G-quadruplex FAM-GCGGGAGGGAGGGAAGGAGGGAGGGAGGGAG-TAMRA DNA assessed as quenching of fluorescence emission by FRET titration assay; in short: as §1
[15] = test system: HEK293; assay: Cell cycle arrest in human HEK293 cells expressing wild type HRAS assessed as accumulation at G2/M phase at 10 uM after 24 hrs by FACS analysis; type: functional, cell-based
In short: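 HEK293 cells (wild-type HRAS) treated with ligand for 24 h. Ethanol-fixed, stained with propidium iodide/RNase A, and analysed by FACS (FL2) for G0/G1, S and G2/M fractions.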

[16] = test system: Salmonidae; assay: Thermal stabilization of salmon sperm duplex DNA assessed as melting temperature by FRET assay
[17] = Binding affinity to human HRAS2 G-quadruplex FAM-CGGGGCGGGGCGGGGGCGGGGGCG-TAMRA DNA assessed as quenching of fluorescence emission by FRET titration assay; in short: as §1
[18] = test system: NIH3T3; assay: Cellular uptake in mouse NIH/3T3 cells assessed as accumulation in nucleoli at 2.5 uM after 4 hrs by propidium iodide staining-based confocal microscopic analysis; type: ADME, cell-based; details: nih3t3, 4 h
In short: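 NIH 3T3 cells on coverslips treated with 2.5 μM ligand for 2 or 4 h. Fixed with paraformaldehyde, DRP1 immunostained (FITC), nuclei stained with propidium iodide. Confocal imaging with 543 nm excitation of ligand fluorescence.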

Compound	Drug uptake [3]	Drug uptake [4]	Kd [6] [nM]	Drug uptake [8]	deltaTm [10] [K]	Kd [14] [nM]	Activity [16]	Kd [17] [nM]	Drug uptake [18]	Activity [1]	IC50 [2] [nM]	Activity [5] [%]	Activity [7]	Activity [9] [%]	Activity [11] [%]	Activity [12] [%]	Activity [13]	Activity [15]
N=C(N)NCCCNc1c2c(c(NCCNC(=N)N)c3ccsc13)C(=O)c1ccccc1C2=O	Active	Active	320	Active	5	210	Active	370	–	Dose-dependent effect	7900	20	inactive	25	63	12	Active	inactive
N=C(N)NCCCNc1c2c(c(NCCNC(=N)N)c3sccc13)C(=O)c1ccccc1C2=O	Active	Active	330	Active	8	230	Active	280	Active	Dose-dependent effect	6500	20	inactive	–	63	12	Active	inactive
N=C(N)NCCCCNc1c2c(c(NCCCCNC(=N)N)c3sccc13)C(=O)c1ccccc1C2=O	Active	Active	180	Active	7	270	Active	280	Active	Dose-dependent effect	19100	20	inactive	50	63	12	Active	inactive

The next compounds have a lower Kd [6] than those just listed; values first:

Drug uptake [3]	Drug uptake [4]	Kd [6] [nM]	Drug uptake [8]	deltaTm [10] [K]	Kd [14] [nM]	Activity [16]	Kd [17] [nM]	Drug uptake [18]	Compound	Activity [1]	IC50 [2] [nM]	Activity [5] [%]	Activity [7]	Activity [9] [%]	Activity [11] [%]	Activity [12] [%]	Activity [13]	Activity [15]
Active	Active	130	Active	5	180	Active	230	Active	N=C(N)NCCCNc1c2c(c(NCCCNC(=N)N)c3sccc13)C(=O)c1ccccc1C2=O	Dose-dependent effect	19500	20	inactive	50	63	12	Active	inactive
Active	Active	150	Active	5	250	Active	270	Active	N=C(N)NCCNc1c2c(c(NCCNC(=N)N)c3sccc13)C(=O)c1ccccc1C2=O	Dose-dependent effect	4400	20	inactive	25	63	12	Active	inactive
